The text below walks through data of publication PMC7251976 (Nature chemical biology, 2020).

Some results are limits rather than exact numbers.

For data set [1], the target named is T1, GPX4 (Homo sapiens, UniProt P36969).
T1 sequence (P36969 1-170 isoform P36969-2): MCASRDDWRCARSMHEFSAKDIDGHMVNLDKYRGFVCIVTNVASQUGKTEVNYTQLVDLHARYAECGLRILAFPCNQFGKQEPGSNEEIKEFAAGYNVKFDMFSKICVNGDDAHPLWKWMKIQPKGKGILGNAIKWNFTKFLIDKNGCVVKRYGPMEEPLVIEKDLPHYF
Nature of the data set: Lysate CETSA. Type of data set: binding. The note with it: assay format not stated in main text (Supplementary Fig. 11h,i). Summed up: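 Lysate from untreated cells diluted in PBS (pH 7.4) to 1 mg/mL total protein. Treated with 10 μM compound or 0.1% DMSO at 37 °C. Aliquots heated 3 min across a temperature gradient (typically 40–67 °C, 3 °C steps) and spun at 20,000 rcf. Soluble GPX4 assessed by western blot. HCC4006 data: mean ± s.e.m., n = 3 biologically independent samples.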

The nature of data set [2]: Chemical stability in solution / on storage. The note with it: prolonged periods at room temperature as a solution in DMSO. Type of data set: physicochemical.
A further data set addresses T2, purified GPX4 (Homo sapiens, UniProt P36969).
T2 sequence (P36969 1-170 isoform P36969-2): T1 sequence (P36969 1-170 isoform P36969-2)
Nature of the data set: Binding to purified GPX4 protein.

The subject of data set [3] is LOX-IMVI cells. Nature of the data set: Metabolite identification in cells. It is filed as in vitro ADME, human. Summed up:
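LOX-IMVI cells kept in serum-free Williams' medium E with 1 μM ferrostatin-1 and given test compound at 10 μM. Aliquots stopped with acetonitrile at 0, 2, 6, 24 and 48 h and centrifuged. Supernatants profiled by HPLC-DAD-HRMS; metabolite and adduct structures assigned by HPLC-MS/MS.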

A further data set is described as follows: Compound solubility. It is filed as physicochemical.
Data set [4] in a line: Stability profiling of GPX4 inhibitors. It is filed as in vitro ADME. Particulars: Supplementary Table 3.
In data set [5] the target is T3, FLAG-GPX4^WT in HEK293–6E cells (Homo sapiens, UniProt P36969).
T3 sequence (P36969 1-170 isoform P36969-2): T1 sequence (P36969 1-170 isoform P36969-2)
Nature of the data set: In-cell GPX4 mass spectrometry binding assay. Particulars: cells, 10 μM, 1 h. Summed up: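 HEK293-6E cells transfected with FLAG-GPX4WT plus SBP2 plasmids and harvested 72 h after seeding. Compound (1, 10 or 20 μM) added 1, 4 or 24 h before harvest; viability monitored. Lysis at pH 7.4 (50 mM sodium phosphate, 300 mM NaCl, 0.1% NP-40, protease inhibitors). GPX4 isolated by anti-FLAG chromatography, C4-desalted, then denaturing Q-TOF MS with deconvolution to read adduct mass.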

The target of data set [6] is T1, GPX4. Nature of the data set: Intact-cell cellular thermal shift assay. Type of data set: binding. Particulars: intact LOX-IMVI cells, 10 μM, 1 h. Summed up: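 Intact cells treated with 10 μM compound or 0.1% DMSO for 1 h at 37 °C, then washed, trypsinised and aliquoted (~1 million cells each). Aliquots heated 3 min at about 40–67 °C in 3 °C steps. After lysis, insoluble material removed (20,000 rcf, 20 min, 4 °C) and soluble GPX4 measured by western blot. HCC4006 data: mean ± s.e.m., n ≥ 4 biologically independent samples.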

Data set [7] concerns LOX-IMVI cells. Nature of the data set: Cell viability assay. Type of data set: cell-based, human. Summed up: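 LOX-IMVI cells seeded at 1000/well, left to adhere 24 h, then exposed to compound for 72 h. Viability read as cellular ATP by CellTiter-Glo. For rescue, one of the following was added at seeding: fer-1 1.5 μM, lip-1 1 μM, DFO 50 μM or zileuton 10 μM. Rescue data plotted as mean ± s.e.m. of 4 technical replicates.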

A short description of data set [8]: Pharmacokinetic study in mice after oral administration. It is filed as in vivo. Particulars: SCID mice, 50 mg/kg oral, over 24 h. Summed up:
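SCID mice given a single oral 50 mg/kg dose in PEG400/ethanol (90/10, v/v). Blood sampled at 1, 3, 6 and 24 h into lithium heparin tubes and centrifuged for plasma. Plasma precipitated with acetonitrile (1/5, v/v) and analysed by LC-MS/MS. Plotted as mean ± s.d.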

The nature of the next data set: Toxicity. Particulars: mice. It is filed as in vivo.

With `O=C(/C(C[N+](=O)[O-])=N/O)N1CCN(C(c2ccc(Cl)cc2)c2ccc(Cl)cc2)CC1` [JKE-1674], the “engagement of GPX4 in cell lysate” value at GPX4 [1] is “unable to engage”. Besides, the storage stability result in data set [2] is on record as “can decompose”. The “engagement of purified recombinant GPX4” value on purified GPX4 is “unable to engage”. Further, the “mass of adducts formed with cysteine and glutathione in cells” value in the data set with LOX-IMVI cells [3] was “+434 Da”. For the same compound, in the data set “Compound solubility”, the “solubility compared to ML210 and chloroacetamide inhibitors” value is given as “improves upon the solubility”. The “stability compared to chloroacetamide inhibitors” value in [4] was “far greater stability”. Besides, the “covalent GPX4 adduct mass increase” value in [5] is on record as “+434 Da”. On GPX4 [6], the “effect on GPX4 thermal stability” value is “thermal stabilization”. The “cell-killing activity / potency” value in the data set with LOX-IMVI cells [7] (72 h) was “equipotent to ML210”. In the data set on LOX-IMVI cells [7] (co-treatment with fer-1 (1.5 μM), lip-1 or DFO), the “rescue of cell-killing activity by ferroptosis inhibitors” value is reported as “completely rescued”. Besides, the “detection in serum/plasma after oral dosing” value in [8] is “can be detected”. Further, the “average body weight loss” value in “Toxicity” (50 mg/kg, 7 consecutive dosing days) was at most 10%. Besides, the tolerability entry in “Toxicity” (doses higher than 50 mg/kg) is “not tolerated”.
